Assay results published in the M2OR odorant receptor database.
Changes are numbered by the printed parent chain.

How the values were obtained:
Conditions in all cases: stereoisomer not certain
OR2A25 (Homo sapiens) = target: T1, OR2A25 (Homo sapiens) (UniProt A4D2G3)
T1 sequence (whole entry): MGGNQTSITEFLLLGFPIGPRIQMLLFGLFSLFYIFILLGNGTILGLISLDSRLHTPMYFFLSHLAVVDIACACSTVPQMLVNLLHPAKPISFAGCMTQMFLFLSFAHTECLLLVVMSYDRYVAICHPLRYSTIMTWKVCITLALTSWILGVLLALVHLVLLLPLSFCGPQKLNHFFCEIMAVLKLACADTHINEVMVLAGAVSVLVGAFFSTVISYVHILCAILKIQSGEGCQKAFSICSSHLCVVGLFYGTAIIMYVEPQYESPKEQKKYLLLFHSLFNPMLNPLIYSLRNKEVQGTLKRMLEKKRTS
Procedure, shortened: (§1)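 Whether a receptor–molecule pair is responsive (active) rests on the original authors' judgment that its measured signal was statistically different from baseline. Pairs without that judgment are non-responsive (inactive). Sources used varied assay methods, commonly transient luciferase assays in mammalian cell lines.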

OR2B11 (Homo sapiens) = target: T2, OR2B11 (Homo sapiens) (UniProt Q5JQS5)
T2 sequence (whole entry): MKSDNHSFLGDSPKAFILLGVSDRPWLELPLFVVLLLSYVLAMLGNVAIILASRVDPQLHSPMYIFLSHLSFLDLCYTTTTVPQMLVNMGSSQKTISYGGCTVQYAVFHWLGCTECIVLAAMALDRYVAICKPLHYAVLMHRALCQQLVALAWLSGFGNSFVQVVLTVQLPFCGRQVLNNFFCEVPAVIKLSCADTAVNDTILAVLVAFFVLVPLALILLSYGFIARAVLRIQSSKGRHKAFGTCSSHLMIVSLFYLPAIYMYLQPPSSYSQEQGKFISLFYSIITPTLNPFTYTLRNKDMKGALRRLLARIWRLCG
Procedure, shortened: as §1

OR2A7 (Homo sapiens) = target: T3, OR2A7 (Homo sapiens) (UniProt Q96R45)
T3 sequence (whole entry): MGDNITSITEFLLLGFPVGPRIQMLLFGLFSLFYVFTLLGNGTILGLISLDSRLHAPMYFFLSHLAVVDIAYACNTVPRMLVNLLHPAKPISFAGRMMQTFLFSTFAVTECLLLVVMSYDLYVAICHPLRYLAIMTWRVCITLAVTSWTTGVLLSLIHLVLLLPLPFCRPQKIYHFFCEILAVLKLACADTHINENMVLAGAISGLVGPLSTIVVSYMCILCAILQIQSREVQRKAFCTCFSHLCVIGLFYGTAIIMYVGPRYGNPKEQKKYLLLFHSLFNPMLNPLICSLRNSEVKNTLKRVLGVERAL
Procedure, shortened: as §1

OR2A12 (Homo sapiens) = target: T4, OR2A12 (Homo sapiens) (UniProt Q8NGT7)
T4 sequence (whole entry): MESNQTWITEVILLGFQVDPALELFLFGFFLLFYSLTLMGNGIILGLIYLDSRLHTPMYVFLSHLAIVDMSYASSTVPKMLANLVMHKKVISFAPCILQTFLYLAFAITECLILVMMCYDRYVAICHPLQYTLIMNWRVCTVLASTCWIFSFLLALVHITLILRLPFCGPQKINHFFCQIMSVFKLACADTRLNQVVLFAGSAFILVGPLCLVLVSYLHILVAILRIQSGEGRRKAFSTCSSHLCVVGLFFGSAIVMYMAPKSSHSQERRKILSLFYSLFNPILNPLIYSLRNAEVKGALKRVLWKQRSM
Procedure, shortened: as §1

OR2A14 (Homo sapiens) = target: T5, OR2A14 (Homo sapiens) (UniProt Q96R47)
T5 sequence (whole entry): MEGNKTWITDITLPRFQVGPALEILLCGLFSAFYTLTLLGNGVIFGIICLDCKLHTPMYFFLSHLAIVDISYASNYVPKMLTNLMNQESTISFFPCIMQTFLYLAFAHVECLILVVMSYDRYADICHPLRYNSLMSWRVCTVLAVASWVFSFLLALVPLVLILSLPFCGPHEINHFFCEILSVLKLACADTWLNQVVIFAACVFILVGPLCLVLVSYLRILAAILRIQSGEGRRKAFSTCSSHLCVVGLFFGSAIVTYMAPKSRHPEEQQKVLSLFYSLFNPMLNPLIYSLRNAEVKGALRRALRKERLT
Procedure, shortened: as §1

OR2A2 (Homo sapiens) = target: T6, OR2A2 (Homo sapiens) (UniProt Q6IF42)
T6 sequence (whole entry): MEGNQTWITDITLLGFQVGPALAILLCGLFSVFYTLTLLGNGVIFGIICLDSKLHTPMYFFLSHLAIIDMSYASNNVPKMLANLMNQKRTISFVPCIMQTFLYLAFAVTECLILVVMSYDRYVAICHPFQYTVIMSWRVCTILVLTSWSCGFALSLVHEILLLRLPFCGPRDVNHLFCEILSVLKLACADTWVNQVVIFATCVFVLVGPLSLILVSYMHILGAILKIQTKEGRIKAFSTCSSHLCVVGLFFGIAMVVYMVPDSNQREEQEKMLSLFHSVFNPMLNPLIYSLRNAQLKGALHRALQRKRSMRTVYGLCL
Procedure, shortened: as §1

OR2A4 (Homo sapiens) = target: T7, OR2A4 (Homo sapiens) (UniProt O95047)
T7 sequence (whole entry): T3 sequence (whole entry) with T9R, C238R, F250V
Procedure, shortened: as §1

OR2A5 (Homo sapiens) = target: T8, OR2A5 (Homo sapiens) (UniProt Q96R48)
T8 sequence (whole entry): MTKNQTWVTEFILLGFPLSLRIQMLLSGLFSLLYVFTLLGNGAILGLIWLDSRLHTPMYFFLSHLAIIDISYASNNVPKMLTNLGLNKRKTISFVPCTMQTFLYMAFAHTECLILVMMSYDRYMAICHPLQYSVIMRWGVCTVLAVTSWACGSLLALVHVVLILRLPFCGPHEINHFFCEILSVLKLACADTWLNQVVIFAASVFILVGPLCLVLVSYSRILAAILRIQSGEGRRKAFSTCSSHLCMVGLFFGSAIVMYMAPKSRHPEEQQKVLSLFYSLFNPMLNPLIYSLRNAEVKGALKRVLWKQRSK
Procedure, shortened: as §1

OR2AE1 (Homo sapiens) = target: T9, OR2AE1 (Homo sapiens) (UniProt Q8NHA4)
T9 sequence (whole entry): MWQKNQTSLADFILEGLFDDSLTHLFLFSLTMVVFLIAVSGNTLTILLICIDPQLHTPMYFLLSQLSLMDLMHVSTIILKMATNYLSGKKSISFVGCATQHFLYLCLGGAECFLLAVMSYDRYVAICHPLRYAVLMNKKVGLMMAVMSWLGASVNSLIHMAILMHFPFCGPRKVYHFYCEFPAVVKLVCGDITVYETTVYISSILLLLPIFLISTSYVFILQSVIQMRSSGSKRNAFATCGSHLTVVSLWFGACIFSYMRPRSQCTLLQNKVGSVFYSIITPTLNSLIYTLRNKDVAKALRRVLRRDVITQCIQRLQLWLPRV
Procedure, shortened: as §1

OR2AG1 (Homo sapiens) = target: T10, OR2AG1 (Homo sapiens) (UniProt Q9H205)
T10 sequence (whole entry): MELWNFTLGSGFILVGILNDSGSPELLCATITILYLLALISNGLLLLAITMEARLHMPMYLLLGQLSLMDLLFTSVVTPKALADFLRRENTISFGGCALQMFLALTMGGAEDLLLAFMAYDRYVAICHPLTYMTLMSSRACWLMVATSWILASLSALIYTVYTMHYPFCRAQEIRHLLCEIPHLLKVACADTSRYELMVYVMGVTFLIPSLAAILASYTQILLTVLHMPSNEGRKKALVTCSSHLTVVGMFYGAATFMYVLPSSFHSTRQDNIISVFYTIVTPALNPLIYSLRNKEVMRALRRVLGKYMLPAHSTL
Procedure, shortened: as §1

OR2AG2 (Homo sapiens) = target: T11, OR2AG2 (Homo sapiens) (UniProt A6NM03)
T11 sequence (whole entry): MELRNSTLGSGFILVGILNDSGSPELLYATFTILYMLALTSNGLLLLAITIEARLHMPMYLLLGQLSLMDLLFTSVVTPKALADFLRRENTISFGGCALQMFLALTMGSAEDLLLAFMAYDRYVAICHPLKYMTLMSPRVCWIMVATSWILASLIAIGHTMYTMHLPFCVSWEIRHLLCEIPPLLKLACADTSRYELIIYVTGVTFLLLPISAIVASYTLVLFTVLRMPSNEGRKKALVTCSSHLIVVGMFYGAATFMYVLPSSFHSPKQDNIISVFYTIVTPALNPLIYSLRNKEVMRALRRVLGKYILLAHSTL
Procedure, shortened: as §1

OR2AJ1 (Homo sapiens) = target: T12, OR2AJ1 (Homo sapiens) (UniProt Q8NGZ0)
T12 sequence (whole entry): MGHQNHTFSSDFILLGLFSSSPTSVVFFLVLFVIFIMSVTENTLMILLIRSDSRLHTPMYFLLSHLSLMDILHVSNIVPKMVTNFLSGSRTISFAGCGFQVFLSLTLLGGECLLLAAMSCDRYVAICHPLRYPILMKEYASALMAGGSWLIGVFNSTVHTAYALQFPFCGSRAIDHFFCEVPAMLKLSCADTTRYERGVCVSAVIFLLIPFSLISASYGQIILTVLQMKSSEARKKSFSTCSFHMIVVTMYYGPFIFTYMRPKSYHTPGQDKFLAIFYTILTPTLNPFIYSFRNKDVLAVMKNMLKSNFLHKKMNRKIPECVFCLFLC
Procedure, shortened: as §1

OR2AK2 (Homo sapiens) = target: T13, OR2AK2 (Homo sapiens) (UniProt Q8NG84)
T13 sequence (whole entry): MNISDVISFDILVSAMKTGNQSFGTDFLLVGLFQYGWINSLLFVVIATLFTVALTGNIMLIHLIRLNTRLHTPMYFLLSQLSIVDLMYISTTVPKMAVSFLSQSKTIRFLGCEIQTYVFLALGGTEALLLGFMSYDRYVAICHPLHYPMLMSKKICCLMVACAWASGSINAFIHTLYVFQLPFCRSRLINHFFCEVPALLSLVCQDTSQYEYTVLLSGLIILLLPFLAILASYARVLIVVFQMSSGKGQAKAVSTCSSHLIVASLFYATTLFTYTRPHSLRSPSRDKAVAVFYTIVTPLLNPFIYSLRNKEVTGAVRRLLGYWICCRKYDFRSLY
Procedure, shortened: as §1

OR2AP1 (Homo sapiens) = target: T14, OR2AP1 (Homo sapiens) (UniProt Q8NGE2)
T14 sequence (whole entry): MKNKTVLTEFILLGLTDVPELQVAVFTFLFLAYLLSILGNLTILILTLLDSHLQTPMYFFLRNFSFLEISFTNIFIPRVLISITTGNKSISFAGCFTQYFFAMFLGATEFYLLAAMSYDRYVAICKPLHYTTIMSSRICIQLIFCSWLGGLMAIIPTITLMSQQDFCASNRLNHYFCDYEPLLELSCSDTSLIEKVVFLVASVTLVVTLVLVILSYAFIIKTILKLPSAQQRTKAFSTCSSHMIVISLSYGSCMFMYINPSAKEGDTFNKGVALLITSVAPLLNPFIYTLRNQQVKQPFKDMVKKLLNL
Procedure, shortened: as §1

OR2AT4 (Homo sapiens) = target: T15, OR2AT4 (Homo sapiens) (UniProt A6NND4)
T15 sequence (whole entry): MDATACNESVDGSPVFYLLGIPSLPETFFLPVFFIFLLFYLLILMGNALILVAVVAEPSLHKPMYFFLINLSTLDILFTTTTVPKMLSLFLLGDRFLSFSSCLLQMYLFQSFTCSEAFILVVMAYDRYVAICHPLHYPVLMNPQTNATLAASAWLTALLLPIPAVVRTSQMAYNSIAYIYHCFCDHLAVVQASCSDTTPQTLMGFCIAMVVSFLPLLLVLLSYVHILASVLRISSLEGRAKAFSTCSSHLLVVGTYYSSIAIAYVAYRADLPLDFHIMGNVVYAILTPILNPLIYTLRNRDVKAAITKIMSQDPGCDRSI
Procedure, shortened: as §1

OR2B2 (Homo sapiens) = target: T16, OR2B2 (Homo sapiens) (UniProt Q9GZK3)
T16 sequence (whole entry): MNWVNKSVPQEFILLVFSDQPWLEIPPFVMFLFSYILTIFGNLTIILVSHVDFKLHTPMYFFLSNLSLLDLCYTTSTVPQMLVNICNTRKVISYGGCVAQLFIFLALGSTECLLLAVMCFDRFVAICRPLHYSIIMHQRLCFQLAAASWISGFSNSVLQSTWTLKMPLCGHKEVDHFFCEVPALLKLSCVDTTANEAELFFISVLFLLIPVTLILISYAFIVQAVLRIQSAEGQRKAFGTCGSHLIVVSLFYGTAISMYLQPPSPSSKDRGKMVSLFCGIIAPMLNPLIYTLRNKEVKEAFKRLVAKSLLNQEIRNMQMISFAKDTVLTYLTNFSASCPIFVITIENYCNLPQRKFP
Procedure, shortened: as §1

c1ccc2ncccc2c1
odorant receptor agonist call (OR2A25 (Homo sapiens)): active
odorant receptor agonist call (OR2B11 (Homo sapiens)): active

CCCC(=O)CC
odorant receptor agonist call (OR2A7 (Homo sapiens)): inactive

CC(=O)c1c(C)c([N+](=O)[O-])c(C(C)(C)C)c([N+](=O)[O-])c1C
odorant receptor agonist call (OR2A12 (Homo sapiens)): inactive
odorant receptor agonist call (OR2A14 (Homo sapiens)): inactive
odorant receptor agonist call (OR2A2 (Homo sapiens)): inactive
odorant receptor agonist call (OR2A25 (Homo sapiens)): inactive
odorant receptor agonist call (OR2A4 (Homo sapiens)): inactive
odorant receptor agonist call (OR2A5 (Homo sapiens)): inactive
odorant receptor agonist call (OR2A7 (Homo sapiens)): inactive
odorant receptor agonist call (OR2AE1 (Homo sapiens)): inactive
odorant receptor agonist call (OR2AG1 (Homo sapiens)): inactive
odorant receptor agonist call (OR2AG2 (Homo sapiens)): inactive
odorant receptor agonist call (OR2AJ1 (Homo sapiens)): inactive
odorant receptor agonist call (OR2AK2 (Homo sapiens)): inactive
odorant receptor agonist call (OR2AP1 (Homo sapiens)): inactive
odorant receptor agonist call (OR2AT4 (Homo sapiens)): inactive
odorant receptor agonist call (OR2B11 (Homo sapiens)): inactive
odorant receptor agonist call (OR2B2 (Homo sapiens)): inactive
